High-throughput results from PubChem.
Compounds with a hit are over-represented: about 4% of the library has one in this group of screens.
TAAR1 antagonist: human TAAR1 antagonism; 360,000 tested, 1.5% active; inhibition, % at 3 µM; CHO RD-HGA16 TAAR1, Fluo-8 calcium fluorescence, antagonist; Q96RJ0;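 active = inhibition above a per-plate cutoff, the mean inhibition of test compounds on that plate plus 3 SD, cut at about 49% in these data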;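 also: 0% = DMSO plus EC80 beta-PEA response and 100% = DMSO alone without agonist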
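Test system – hTAAR1-expressing CHO RD-HGA16 cells, Gα16-coupled · Reagent – β-PEA at EC80 concentration, post-compound challenge · Compound dosing – 3 µM, single point · Timing – 140 s kinetic read after compound, 140 s after agonist · Detection – Fluo-8 intracellular calcium dye fluorescence, real-time kinetic reads · Control set – DMSO and EC80 PEA controls · Repeats – n of 1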
OX1R antag-1: human HCRTR1 antagonism; O43613; CHO/OX1R cells, Fluo-8 calcium fluorescence, orexin A; inhibition, % at 5 µM; 330,000 tested, 0.43% active; AID 434989;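 active = inhibition above its plate's threshold, mean inhibition of all tested compounds on the plate plus 3 SD, cut at about 37% in these data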;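 also: 0% = orexin A challenge wells and 100% = SB-334867-A antagonist wells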
OX1R antag-2: blocks the human orexin 1 receptor | O43613 | inhibition, % at 6.6 µM | OX1R-expressing cells, FRET antagonist read-out | 330,000 tested, 1.8% active; in the data active = inhibition mostly above about 38%, no sharp cut-off; inactive = mostly below about 40%;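 also: 0% = agonist challenge alone and 100% = reference antagonist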
CHO parental Ca: signal in parental CHO cells, OX1R antagonist counter-screen. parental CHO-K1, ATP-induced calcium, Fluo-8 fluorescence. inhibition, % at 5.6 µM. 330,000 tested, 0.63% active. AID 463079;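 active = inhibition above that plate's mean sample inhibition plus 3 SD, cut at about 26% in these data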;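 also: 0% = ATP-challenged DMSO wells and 100% = DMSO wells without ATP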
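Material: Parental CHO cells | Reagent: ATP | Compound dosing: Single nominal dose of 5.6 µM per compound | Detection: Intracellular calcium via Fluo-8 no-wash fluorescent dye | Read-out: % inhibition of ATP-induced calcium mobilization | Benchmarks: Low control ATP plus DMSO, high control DMSO only | Replicates: Singlicate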
NTR1 ag: activates human neurotensin receptor 1; NTR1-U2OS beta-arrestin-GFP spot imaging, agonist mode; activation, % at 20 µM; P30989; 330,000 tested, 0.17% active;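 active = activation at or above 40% of the spot to cytoplasm intensity ratio, with at least 20 cells analyzed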;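 also: 0% = DMSO without peptide and 100% = 100 nM NTR1 peptide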
Target sequence (P30989 whole entry, looked up): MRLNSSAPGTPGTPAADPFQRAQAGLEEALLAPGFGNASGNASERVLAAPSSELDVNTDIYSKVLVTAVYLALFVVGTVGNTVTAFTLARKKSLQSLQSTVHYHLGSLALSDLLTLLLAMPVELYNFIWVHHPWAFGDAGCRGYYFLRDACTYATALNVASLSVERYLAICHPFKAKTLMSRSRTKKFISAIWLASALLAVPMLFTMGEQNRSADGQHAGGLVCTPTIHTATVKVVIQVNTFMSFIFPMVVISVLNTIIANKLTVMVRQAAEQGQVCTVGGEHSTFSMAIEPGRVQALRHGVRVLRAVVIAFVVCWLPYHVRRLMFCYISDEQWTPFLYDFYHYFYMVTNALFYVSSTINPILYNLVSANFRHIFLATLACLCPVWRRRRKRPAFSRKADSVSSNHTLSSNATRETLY
TAAR1 agonist: agonists of human TAAR1; CHO RD-HGA16 TAAR1, Fluo-8 calcium fluorescence; vehicle wells 0%, saturating PEA agonist 100%; 360,000 tested, 0.99% active; Q96RJ0; activation, % at 3 µM; AID 624467;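 active = activation above the mean activation of all test compounds in the run plus 3 SD, cut at about 38% in these data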
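test system = CHO RD-HGA16 cells carrying human TAAR1 plus Gα16 | schedule = 17-24 h seeding, 75 min 37 °C dye, 30 min RT | compound dosing = 3 µM single concentration | control set = DMSO and PEA EC100 | replicates = n 1 | signal = Fluo-8 fluorescence, 5 s baseline then 140 s kinetic read | measure = percent activation vs PEA EC100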
Numbers without * were called inactive; / = no result given.

SMILES	TAAR1 antagonist	OX1R antag-1	OX1R antag-2	CHO parental Ca	NTR1 ag	TAAR1 agonist
O=C(O)Cn1c(O)c(C2=c3ccccc3=NC2=O)sc1=O	12	-9	47*	-3	0	0
Cc1cc(C)c2c(=O)n(CC(=O)NCCCN3CCN(c4ccccc4F)CC3)sc2n1	/	39	2	45*	1	/
Cn1cc(CC(=O)Nc2ccc(Nc3cccnc3)cc2)c2ccccc21	5	/	/	/	/	5
COc1ccc(-c2ccc(C(=O)Nc3ccc(NC(C)=O)cc3)c3occc23)c(C)c1	51*	/	/	/	/	14
O=C(NCCc1ccccc1F)C1CCCN1S(=O)(=O)c1ccccc1 (stereo not given)	-8	-5	14	-13	2	12
COc1cc(OC)cc(C(=O)NCC(=O)OCC(=O)/C=C2/N(C)c3ccccc3C2(C)C)c1	37	-7	25	-9	6	4
CC(=O)c1cccc(NC(=O)c2cccc3c(-c4cnn(C)c4)coc23)c1	55*	/	/	/	/	14
CC1(C)CC(=O)N(c2ccc(C#N)cc2)C(=O)C1	-3	1	2	-5	0	2
O[C@@H](Cc1ccccc1)[C@@H](/C=C/c1ccccc1)N(Cc1ccccc1)Cc1ccccc1	0	/	/	/	/	-1
O=C(CCC(=O)N1CCSc2ccccc21)Nc1cccc(F)c1	6	-12	-1	-1	0	7
CCC(=O)Nc1ccc2c(c1)OC[C@@H](C)NC[C@@H](C)[C@@H](OC)CN(C)C2=O	-16	/	/	/	/	3
COc1ccc(NC(=O)c2cc(-c3ccc(F)cc3OC(C)C)n[nH]2)cn1	42	/	/	/	/	4
N#Cc1ccsc1NC(=O)C1CCCN1S(=O)(=O)c1cccs1 (stereo not given)	-24	12	53*	-13	1	1
O=C(c1ccccc1[N+](=O)[O-])n1cnc2ccccc21	0	4	15	0	2	-2
CCOC(=O)N1CCN(C(=O)C2CCN(C(=O)c3ccc([N+](=O)[O-])cc3)CC2)CC1	-6	-16	55*	-4	0	2
CC(C)OC(=O)CSc1nnc(-c2ccc([N+](=O)[O-])cc2)o1	-2	-16	65*	-9	0	5
COC(=O)N/N=C/c1cc(OC)c(O)c([N+](=O)[O-])c1	3	-18	51*	-4	-1	3
O=C1c2ccccc2S(=O)(=O)N1Cc1nnc(-c2ccccc2Br)o1	0	/	/	/	/	37
Cc1ccc(C(C)C)c2c1C(c1ccc3c(c1)OCO3)CC(=O)O2 (stereo not given)	45	15	7	-16	7	47*
CC(=O)OC1CCC2(C)C(COc3ccc4ccc(=O)oc4c3)C(C)(O)CCC2C1(C)C (stereo not given)	56*	-13	28	-13	4	16
Cc1cccc2c1-c1sc(C(=O)Nc3cccnc3)cc1CO2	19	34	56*	-28	1	5
CCN1CCN(C2=C(NS(=O)(=O)c3ccccc3)C(=O)c3ccccc3C2=O)CC1	-9	-4	74*	-16	3	0
NC(=O)c1ccc2c(c1)S(=O)(=O)c1ccccc1C2=O	2	-15	65*	-13	-1	2
O=C(Nc1ccc(Cl)c(Cl)c1)N1CCOCC1	7	/	/	/	-2	6
CCCCCCCCCC[n+]1cccc2c3ccccc3ccc21	3	/	/	/	/	11
SMILES	TAAR1 antagonist	OX1R antag-1	OX1R antag-2	CHO parental Ca	NTR1 ag	TAAR1 agonist
c1coc(-c2cnc3ccccc3n2)c1	-7	/	/	/	/	3
Cc1ccc(SC2=C[C@@]3(O)CC[C@@H](O)[C@@](Sc4ccc(C)cc4)(C2=O)[C@H]3O)cc1	-12	/	/	/	/	-1
CC(C)(C)S(=O)N1Cc2cc(C(=O)NCCCN3CCOCC3)nc(-c3cccc(-c4cc5ccccc5o4)c3)c2[C@@H]1CCO (stereo not given in full)	55*	/	/	/	/	21
Cc1cccc(C)c1N(C(=O)c1ccco1)C(C(=O)NC1CCCC1)c1ccncc1 (stereo not given)	-16	-17	12	-17	1	-3
O=C(N/N=C/c1cc(Cl)cc([N+](=O)[O-])c1O)c1ccc2c(c1)OCO2	-9	-5	56*	-10	0	1
CCOC(=O)c1ccc(NC(=O)CN(c2ccc(C)cc2)S(=O)(=O)c2c(C)n[nH]c2C)cc1	52*	19	1	9	6	34
COc1ccc(S(=O)(=O)Nc2ccc3c(c2)C(=O)N([C@H](C)CO)C[C@H](C)[C@H](CN(C)C(=O)Nc2ccc(F)cc2)OCCCC[C@@H](C)O3)cc1	-1	/	/	/	/	2
CCOc1ccc(C(=O)COC(=O)Cn2cnc3c2c(=O)n(C)c(=O)n3C)cc1	-7	-6	4	-10	1	6
CC(=O)N1Cc2cc(C(=O)NCC(F)(F)F)nc(-c3cccc(-c4cc5ccccc5o4)c3)c2[C@@H]1CCO	-21	/	/	/	/	2
COn1c(=O)c(-c2ccccc2)[n+]([O-])c2ccccc21	-8	-12	42*	-1	1	0
C=C(C(=O)c1ccccc1)C(c1ccccc1)C(C)C(=O)c1ccccc1 (stereo not given)	0	-22	16	41*	7	1
CN1C=CC=C/C1=C1/SC(=S)N(Cc2ccccc2)C1=O	2	3	25	0	-1	3
COc1ccc(-c2cc(C(=O)Nc3ccc(C(N)=O)cc3)c3ccccc3n2)cc1OC	54*	3	10	-12	4	12
CC1(C)CC(N=C2C([N+](=O)[O-])=CC=C3C2=NC2(CCCCC2)N3O)CC(C)(C)N1	-11	-2	74*	8	0	3
O=C(Nc1ccc([N+](=O)[O-])cc1)Nc1ccc(OC(F)F)c(Cl)c1	60*	84*	76*	100*	/	8
C[C@@H]1CN([C@H](C)CO)C(=O)c2cc(Br)cnc2O[C@H]1CN(C)Cc1ccccc1F	12	/	/	/	/	1
CCCCn1nnc(NC(=O)c2ccc(-c3ccccc3[N+](=O)[O-])o2)n1	28	-20	18	-22	1	2
CC(C)c1ccc(N(C(=O)c2snc(C(N)=O)c2N)C(C(=O)NCC2CCCO2)c2ccc(N(C)C)cc2)cc1 (stereo not given)	55*	/	/	/	11	24
